Measurements published in ChEMBL document CHEMBL1127469, “Decapeptide agonists of human C5a: the relationship between conformation and spasmogenic and platelet aggregatory activities” (J Med Chem, 1994).
Bridge positions count the residues as written; N and C are the ends. Peptide text beside a SMILES is read from it.

What was measured:
[1] = biological target: T1, C5a anaphylatoxin chemotactic receptor 1 (Homo sapiens) (UniProt P21730); test: Pharmacological activity against C5a receptor in human fetal artery
T1 sequence (whole entry): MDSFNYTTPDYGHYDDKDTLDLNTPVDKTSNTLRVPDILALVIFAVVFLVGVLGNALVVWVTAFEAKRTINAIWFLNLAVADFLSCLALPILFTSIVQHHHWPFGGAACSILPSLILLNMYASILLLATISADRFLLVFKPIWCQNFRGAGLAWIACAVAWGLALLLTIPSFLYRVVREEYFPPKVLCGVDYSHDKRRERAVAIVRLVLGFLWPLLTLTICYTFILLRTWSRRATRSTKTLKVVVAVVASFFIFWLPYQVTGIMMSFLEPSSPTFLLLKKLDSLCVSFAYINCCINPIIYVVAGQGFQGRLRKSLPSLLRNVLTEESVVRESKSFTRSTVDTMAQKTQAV
Summary of the method: (§1)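 Isometric contraction of tissue strips in 2 mL organ baths of Krebs-Ringers solution, 37 °C, pH 7.4, gassed with 95% O2/5% CO2, equilibrated 1 h. Tachyphylaxis prevents cumulative curves, so each strip gets one peptide concentration, then histamine 10 μM. Response is taken as % of the histamine maximum. EC50 comes from probit analysis, reported as pD2 (-log EC50, M), mean ± SE.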

[2] = organism: Cavia porcellus; test: Platelet aggregation in guinea pig; type: functional
Summary of the method: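 Platelet-rich plasma from arterial blood of anesthetized male Hartley guinea pigs, diluted to 3 × 10^8 platelets/mL in 0.39% sodium citrate. Peptides are serially diluted 1.5-fold and shaken with plasma and a 3 mm glass bead at 100 rpm, 5 min, 37 °C. Aggregation is scored visually at 40×. The threshold is the greatest dilution giving visible aggregation. At least three independent duplicate runs; C5a and C3a serve as standards.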

[3] = organism: Homo sapiens; test: Effective dose required for smooth muscle contraction in human fetal artery; type: functional; settings: Muscle tissue; summary of the method: as §1
[4] = biological target: T2, C5a anaphylatoxin chemotactic receptor 1 (Cavia porcellus) (UniProt O70129); test: Pharmacological activity against C5a receptor in guinea pig ileum; type: tissue-based; summary of the method: as §1
T2 sequence (whole entry): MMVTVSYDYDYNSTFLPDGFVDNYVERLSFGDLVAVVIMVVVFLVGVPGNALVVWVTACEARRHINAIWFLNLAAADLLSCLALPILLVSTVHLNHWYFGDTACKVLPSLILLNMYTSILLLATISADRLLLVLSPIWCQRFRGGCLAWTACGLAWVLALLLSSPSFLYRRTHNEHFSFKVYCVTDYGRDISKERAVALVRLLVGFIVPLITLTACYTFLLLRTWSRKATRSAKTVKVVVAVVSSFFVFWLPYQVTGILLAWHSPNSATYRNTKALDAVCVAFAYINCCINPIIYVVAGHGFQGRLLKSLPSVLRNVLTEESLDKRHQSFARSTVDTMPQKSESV

[5] = organism: Cavia porcellus; test: Effective dose required for smooth muscle contraction in guinea pig ileum; type: functional; settings: Muscle tissue; summary of the method: as §1
[6] = organism: Cavia porcellus; test: Effective dose required for smooth muscle contraction in Guinea pig lung parenchyma; type: functional; summary of the method: as §1
[7] = system: C5a anaphylatoxin chemotactic receptor 1 (Cavia porcellus); test: Tested for pharmacological activity against C5a receptor in Guinea pig lung parenchyma

CC(C)C[C@@H]1NC(=O)[C@@H]2CCCN2C(=O)[C@@H](NC(=O)[C@H](CC(=O)O)NC(=O)[C@H](CCCCN)NC(=O)[C@H](Cc2ccccc2)NC(=O)[C@H](CO)NC(=O)[C@@H](N)Cc2ccc(O)cc2)CSSC[C@@H](C(=O)N[C@@H](CCCN=C(N)N)C(=O)O)NC1=O (H-YSFKDCPLCR-OH; disulfide 6-9)
pD2 [1]: < 4
Platelet aggregation [2]: >410 µM
EC50 [3]: 162 µM

CSCC[C@H](NC(=O)[C@H](CC(=O)O)NC(=O)[C@H](CCCCN)NC(=O)[C@H](Cc1ccccc1)NC(=O)[C@H](CO)NC(=O)[C@@H](N)Cc1ccc(O)cc1)C(=O)N1CCC[C@H]1C(=O)N[C@@H](CC(C)C)C(=O)NCC(=O)N[C@@H](CCCN=C(N)N)C(=O)O
pD2 [4]: 5.14
pD2 [1]: 6.18
Platelet aggregation [2]: 6.3 µM
EC50 [5]: 11.5 µM
EC50 [6]: 8.1 µM
EC50 [3]: 1.13 µM

CC(C)C[C@H](NC(=O)[C@@H]1CCCN1C(=O)[C@H](CS)NC(=O)[C@H](CC(=O)O)NC(=O)[C@H](CCCCN)NC(=O)[C@H](Cc1ccccc1)NC(=O)[C@H](CO)NC(=O)[C@@H](N)Cc1ccc(O)cc1)C(=O)N[C@@H](CS)C(=O)N[C@@H](CCCN=C(N)N)C(=O)O (H-YSFKDCPLCR-OH)
pD2 [1]: 4.67
Platelet aggregation [2]: 4.1 µM
EC50 [3]: 26.6 µM

C[C@H](NC(=O)[C@@H]1CCCN1C(=O)[C@H](CCS)NC(=O)[C@H](CC(=O)O)NC(=O)[C@H](CCCCN)NC(=O)[C@H](Cc1ccccc1)NC(=O)[C@H](CO)NC(=O)[C@@H](N)Cc1ccc(O)cc1)C(=O)N[C@H](C)C(=O)N[C@@H](CCCN=C(N)N)C(=O)O
pD2 [1]: 4.86

H-ISFKDMQLGR-OH
Platelet aggregation [2]: 86.3 µM

CSCC[C@H](NC(=O)[C@H](CC(=O)O)NC(=O)[C@H](CCCCN)NC(=O)[C@H](Cc1ccccc1)NC(=O)[C@H](CO)NC(=O)[C@@H](N)Cc1ccc(O)cc1)C(=O)N[C@@H](CCC(N)=O)C(=O)N[C@@H](CC(C)C)C(=O)N[C@H](C)C(=O)N[C@@H](CCCN=C(N)N)C(=O)O
pD2 [1]: 5.42
Platelet aggregation [2]: 20 µM
EC50 [3]: 12.2 µM

CSCC[C@H](NC(=O)CNC(=O)[C@H](CCCCN)NC(=O)[C@H](Cc1ccccc1)NC(=O)[C@H](CO)NC(=O)[C@@H](N)Cc1ccc(O)cc1)C(=O)N[C@@H](CC(C)C)C(=O)N[C@@H](CC(C)C)C(=O)NCC(=O)N[C@H](CCCN=C(N)N)C(=O)O
pD2 [1]: 4.43
EC50 [3]: 40 µM

CSCC[C@H](NC(=O)[C@H](CC(=O)O)NC(=O)[C@H](CCCCN)NC(=O)[C@H](Cc1ccccc1)NC(=O)[C@H](CO)NC(=O)[C@@H](N)Cc1ccc(O)cc1)C(=O)N[C@@H](CCC(N)=O)C(=O)N[C@@H](CC(C)C)C(=O)N[C@@H](C)C(=O)N[C@@H](CCCN=C(N)N)C(=O)O
pD2 [1]: 4.04
Platelet aggregation [2]: 34 µM
EC50 [3]: 122 µM

H-YSFKDCPLGR-OH
pD2 [1]: 5.79
Platelet aggregation [2]: 2.3 µM
EC50 [3]: 2.04 µM

CSCC[C@H](NC(=O)CNC(=O)[C@H](CCCCN)NC(=O)[C@H](Cc1ccccc1)NC(=O)[C@H](CO)NC(=O)[C@@H](N)Cc1ccc(O)cc1)C(=O)N[C@@H](CC(C)C)C(=O)N[C@@H](CC(C)C)C(=O)NCC(=O)N[C@@H](CCCN=C(N)N)C(=O)O
pD2 [4]: 4.61
pD2 [1]: 5.34
Platelet aggregation [2]: 10.5 µM
EC50 [5]: 26.8 µM
EC50 [6]: 15.1 µM
EC50 [3]: 4.9 µM
pD2 [7]: 5

CSCC[C@H](NC(=O)[C@H](CC(=O)O)NC(=O)[C@H](CCCCN)NC(=O)[C@H](Cc1ccccc1)NC(=O)[C@H](CO)NC(=O)[C@@H](N)Cc1ccc(O)cc1)C(=O)N[C@@H](CCC(N)=O)C(=O)N[C@@H](CC(C)C)C(=O)N1CCC[C@H]1C(=O)N[C@@H](CCCN=C(N)N)C(=O)O
pD2 [1]: < 3
Platelet aggregation [2]: 225 µM
EC50 [3]: > 1000 µM

CC(C)C[C@H](NC(=O)[C@@H]1CCCN1C(=O)[C@H](C)NC(=O)[C@H](CC(=O)O)NC(=O)[C@H](CCCCN)NC(=O)[C@H](Cc1ccccc1)NC(=O)[C@H](CO)NC(=O)[C@@H](N)Cc1ccc(O)cc1)C(=O)NCC(=O)N[C@@H](CCCN=C(N)N)C(=O)O
pD2 [4]: 4.79
pD2 [1]: 6.11
Platelet aggregation [2]: 7.4 µM
EC50 [5]: 26.6 µM
EC50 [3]: 1.74 µM

H-YSFKGMPLGR-OH
pD2 [1]: 6.23
Platelet aggregation [2]: 6.3 µM
EC50 [3]: 0.59 µM

H-YSFKDMQLGR-OH
pD2 [4]: 4.51
pD2 [1]: 5.05
Platelet aggregation [2]: 22.9 µM
EC50 [5]: 37.5 µM
EC50 [6]: 28.4 µM
EC50 [3]: 11.2 µM

CSCC[C@H](NC(=O)[C@H](CC(=O)O)NC(=O)[C@H](CCCCN)NC(=O)[C@H](Cc1ccccc1)NC(=O)[C@H](CO)NC(=O)[C@@H](N)Cc1ccc(O)cc1)C(=O)N1CCC[C@H]1C(=O)N[C@@H](C)C(=O)NCC(=O)N[C@@H](CCCN=C(N)N)C(=O)O
pD2 [1]: < 3
Platelet aggregation [2]: 101 µM
EC50 [3]: > 1000 µM

H-YSFKDMQPGR-OH
pD2 [4]: 3.64
pD2 [1]: 4.4
Platelet aggregation [2]: 500 µM
EC50 [5]: 344 µM
EC50 [3]: 48 µM

H-YSFKDMPPGR-OH
pD2 [1]: 4.68
Platelet aggregation [2]: 80 µM
EC50 [3]: 25.1 µM

H-YSFKGLLLGR-OH
pD2 [4]: 4.74
pD2 [1]: 5.21
Platelet aggregation [2]: 21 µM
EC50 [5]: 18.1 µM
EC50 [6]: 22.1 µM
EC50 [3]: 6.6 µM
